This note sets out measurements from ChEMBL document CHEMBL1131143, “Predictive models for GABAA/benzodiazepine receptor subtypes: studies of quantitative structure-activity relationships for imidazobenzodiazepines at five recombinant GABAA/benzodiazepine receptor subtypes [alphaxbeta3gamma2 (x = 1-3, 5, and 6)] via comparative molecular field analysis” (J Med Chem, 1998).

The structures appear in SMILES notation.

Type in all cases: protein-complex assay
Assay [1] addresses T1, GABA-A receptor; alpha-5/beta-3/gamma-2 (Homo sapiens, UniProt P18507+P28472+P31644).
T1 sequence (P18507 whole entry): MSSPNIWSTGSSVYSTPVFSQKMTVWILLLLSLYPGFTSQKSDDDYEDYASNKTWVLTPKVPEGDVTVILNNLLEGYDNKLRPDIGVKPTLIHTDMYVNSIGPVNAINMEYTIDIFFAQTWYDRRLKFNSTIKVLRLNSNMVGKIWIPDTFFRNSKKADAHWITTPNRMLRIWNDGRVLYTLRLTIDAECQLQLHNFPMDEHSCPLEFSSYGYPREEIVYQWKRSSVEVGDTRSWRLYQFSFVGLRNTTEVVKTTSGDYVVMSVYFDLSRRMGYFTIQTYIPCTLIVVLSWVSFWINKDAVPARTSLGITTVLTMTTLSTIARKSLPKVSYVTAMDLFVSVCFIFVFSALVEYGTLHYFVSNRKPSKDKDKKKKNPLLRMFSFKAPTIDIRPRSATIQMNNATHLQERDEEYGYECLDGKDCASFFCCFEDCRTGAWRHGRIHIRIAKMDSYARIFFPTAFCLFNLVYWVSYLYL
T1 sequence (P28472 whole entry): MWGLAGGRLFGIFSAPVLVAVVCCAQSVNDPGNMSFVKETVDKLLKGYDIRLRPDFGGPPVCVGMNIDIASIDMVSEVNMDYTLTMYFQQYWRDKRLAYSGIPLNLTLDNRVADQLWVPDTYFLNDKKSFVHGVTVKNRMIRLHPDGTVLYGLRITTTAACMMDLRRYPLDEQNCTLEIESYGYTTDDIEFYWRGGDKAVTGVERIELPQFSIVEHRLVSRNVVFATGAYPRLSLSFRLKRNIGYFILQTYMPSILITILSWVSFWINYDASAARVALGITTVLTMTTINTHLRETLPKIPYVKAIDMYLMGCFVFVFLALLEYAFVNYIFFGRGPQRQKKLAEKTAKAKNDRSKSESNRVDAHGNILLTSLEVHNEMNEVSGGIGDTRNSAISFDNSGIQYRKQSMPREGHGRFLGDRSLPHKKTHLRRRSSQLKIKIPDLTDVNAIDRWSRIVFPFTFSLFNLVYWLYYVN
T1 sequence (P31644 whole entry): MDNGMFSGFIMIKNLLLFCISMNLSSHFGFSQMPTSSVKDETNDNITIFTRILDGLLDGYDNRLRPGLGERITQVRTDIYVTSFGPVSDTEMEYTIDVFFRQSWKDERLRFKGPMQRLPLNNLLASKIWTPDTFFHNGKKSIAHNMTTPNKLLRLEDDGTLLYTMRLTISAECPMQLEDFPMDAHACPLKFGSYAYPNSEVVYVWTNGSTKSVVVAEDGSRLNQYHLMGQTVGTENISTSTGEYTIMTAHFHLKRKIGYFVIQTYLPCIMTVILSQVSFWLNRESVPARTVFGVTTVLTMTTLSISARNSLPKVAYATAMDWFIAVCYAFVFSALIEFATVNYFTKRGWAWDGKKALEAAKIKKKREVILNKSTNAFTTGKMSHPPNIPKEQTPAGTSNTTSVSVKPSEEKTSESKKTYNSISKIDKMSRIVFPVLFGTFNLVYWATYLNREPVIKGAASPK
Kind of assay: Binding affinity for Gamma-aminobutyric acid A receptor alpha-5-beta-3-gamma-2.

Assay [2] deals with GABA-A receptor; alpha-1/beta-3/gamma-2 (Homo sapiens) (UniProt P14867+P18507+P28472). Nature of the assay: It is the ratio of Ki value for alpha-1-beta-3-gamma-2 to that of alpha-5-beta-3-gamma-2.
Assay [3] deals with T2, GABA-A receptor; alpha-3/beta-3/gamma-2 (Homo sapiens, UniProt P18507+P28472+P34903).
T2 sequence (P18507 whole entry): T1 sequence (P18507 whole entry)
T2 sequence (P28472 whole entry): T1 sequence (P28472 whole entry)
T2 sequence (P34903 whole entry): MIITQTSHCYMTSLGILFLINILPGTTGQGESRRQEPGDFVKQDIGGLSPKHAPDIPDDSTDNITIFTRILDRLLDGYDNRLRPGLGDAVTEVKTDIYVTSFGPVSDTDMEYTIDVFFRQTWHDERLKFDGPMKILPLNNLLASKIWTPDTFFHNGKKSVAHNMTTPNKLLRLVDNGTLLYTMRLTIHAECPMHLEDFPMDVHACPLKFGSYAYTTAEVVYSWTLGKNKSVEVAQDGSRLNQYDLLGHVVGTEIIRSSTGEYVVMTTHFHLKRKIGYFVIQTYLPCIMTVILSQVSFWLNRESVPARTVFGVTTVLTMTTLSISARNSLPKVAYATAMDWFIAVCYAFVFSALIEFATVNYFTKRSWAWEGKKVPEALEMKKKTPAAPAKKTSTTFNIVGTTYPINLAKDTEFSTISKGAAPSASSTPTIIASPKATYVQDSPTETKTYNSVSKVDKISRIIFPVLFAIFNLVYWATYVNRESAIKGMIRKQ
Kind of assay: Binding affinity against alpha-3-beta-3-gamma-2 GABAA/BzR receptor subtype.

In assay [4] the target is GABA-A receptor; alpha-6/beta-3/gamma-2 (Homo sapiens, UniProt P18507+P28472+Q16445). Kind of assay: Binding affinity against Gamma-aminobutyric acid A receptor alpha-6-beta-3-gamma-2. In a few lines: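 Cells scraped into PBS, spun at 3000g, resuspended in 10 mM KH₂PO₄/100 mM KCl pH 7.4. Nonspecific binding with 10⁻⁵ M diazepam; 1 h to equilibrium at 4 °C; filtration, ice-cold buffer wash, scintillation counting.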

The target of assay [5] is T3, GABA-A receptor; alpha-2/beta-3/gamma-2 (Homo sapiens, UniProt P18507+P28472+P47869).
T3 sequence (P18507 whole entry): T1 sequence (P18507 whole entry)
T3 sequence (P28472 whole entry): T1 sequence (P28472 whole entry)
T3 sequence (P47869 whole entry): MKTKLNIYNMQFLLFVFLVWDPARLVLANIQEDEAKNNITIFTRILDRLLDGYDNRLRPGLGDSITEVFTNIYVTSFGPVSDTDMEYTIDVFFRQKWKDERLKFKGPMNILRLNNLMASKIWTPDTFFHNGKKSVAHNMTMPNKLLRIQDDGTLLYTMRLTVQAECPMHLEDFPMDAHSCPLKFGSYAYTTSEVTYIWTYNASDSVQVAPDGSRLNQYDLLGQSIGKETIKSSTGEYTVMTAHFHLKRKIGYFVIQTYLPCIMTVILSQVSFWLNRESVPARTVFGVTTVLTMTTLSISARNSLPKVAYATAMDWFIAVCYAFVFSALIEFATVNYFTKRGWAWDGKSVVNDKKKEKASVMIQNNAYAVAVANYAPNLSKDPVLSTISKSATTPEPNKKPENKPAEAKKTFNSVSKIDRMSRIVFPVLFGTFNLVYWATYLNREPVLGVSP
Nature of the assay: Binding affinity tested against alpha-2-beta-3-gamma-2 GABAA/BzR receptor subtype.

For assay [6], the target named is T4, GABA-A receptor; alpha-1/beta-3/gamma-2 (Homo sapiens, UniProt P14867+P18507+P28472).
T4 sequence (P14867 whole entry): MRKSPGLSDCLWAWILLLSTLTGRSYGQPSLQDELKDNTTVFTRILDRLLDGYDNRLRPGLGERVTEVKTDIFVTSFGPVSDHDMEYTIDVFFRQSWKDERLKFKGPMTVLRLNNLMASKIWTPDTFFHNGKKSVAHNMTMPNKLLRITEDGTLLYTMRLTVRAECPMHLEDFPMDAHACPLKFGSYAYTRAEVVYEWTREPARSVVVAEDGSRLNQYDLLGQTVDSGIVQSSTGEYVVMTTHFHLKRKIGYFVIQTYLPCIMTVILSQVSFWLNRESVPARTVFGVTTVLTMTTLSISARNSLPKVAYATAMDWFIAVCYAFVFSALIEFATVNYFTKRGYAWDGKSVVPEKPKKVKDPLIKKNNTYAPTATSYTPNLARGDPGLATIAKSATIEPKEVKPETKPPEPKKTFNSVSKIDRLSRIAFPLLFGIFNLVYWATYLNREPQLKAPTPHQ
T4 sequence (P18507 whole entry): T1 sequence (P18507 whole entry)
T4 sequence (P28472 whole entry): T1 sequence (P28472 whole entry)
Kind of assay: Binding affinity against alpha-1-beta-3-gamma-2 GABAA/BzR receptor subtype.

Sequence of GABA-A receptor; alpha-6/beta-3/gamma-2 (Q16445 whole entry, one chain of several): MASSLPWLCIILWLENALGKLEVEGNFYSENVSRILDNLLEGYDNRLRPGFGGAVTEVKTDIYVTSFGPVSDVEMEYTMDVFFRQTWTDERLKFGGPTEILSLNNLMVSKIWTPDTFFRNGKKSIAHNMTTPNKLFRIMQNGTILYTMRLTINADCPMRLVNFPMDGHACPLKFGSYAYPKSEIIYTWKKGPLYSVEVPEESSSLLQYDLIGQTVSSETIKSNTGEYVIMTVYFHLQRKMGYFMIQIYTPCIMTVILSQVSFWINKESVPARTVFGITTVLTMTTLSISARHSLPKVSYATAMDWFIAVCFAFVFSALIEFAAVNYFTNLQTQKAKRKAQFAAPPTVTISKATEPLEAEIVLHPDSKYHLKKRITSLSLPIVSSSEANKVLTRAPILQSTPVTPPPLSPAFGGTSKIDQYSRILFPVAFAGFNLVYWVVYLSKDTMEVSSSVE

`CCOC(=O)c1ncn2c1CN(C)C(=O)c1cc(CC)ccc1-2`: the Ki (in general, the dissociation constant of the complex between target and ligand, obtained from inhibition or displacement) in assay [1] was found to be 1.5 nM; in assay [3] it was 26.1 nM; in assay [4] it was 176 nM; in assay [5] it was 27 nM; in assay [6], 20.4 nM. Further, the Ratio in assay [2] was 13.6.
Take `CN1Cc2c(C(=O)OC(C)(C)C)ncn2-c2ccc(Cl)cc2C1=O`: the Ki amounted to 0.65 nM in assay [1]; 29.1 nM in assay [3]; 4 nM in assay [4]; 21.6 nM in assay [5]; 17.3 nM in assay [6]. Also, the Ratio in assay [2] is 26.6.
On to `C#Cc1ccc2c(c1)C(=O)N1CCC[C@H]1c1c(-c3nc(C(C)C)no3)ncn1-2`, for which the inhibition constant Ki in assay [1] was 4.8 nM; in assay [3], 97 nM; in assay [4], 333 nM; in assay [5], 85 nM; in assay [6], 73 nM. Moreover, the Ratio in assay [2] came out at 15.
With `COc1ccc2c(c1)C(=O)N(C)Cc1c(C(=O)OC(C)(C)C)ncn1-2`, the Ki was 0.293 nM in assay [1], 7.42 nM in assay [3], 8.28 nM in assay [4] and 6.74 nM in assay [6]. For the same compound, in assay [2], the Ratio amounted to 23.
On to `CN1Cc2c(C(=O)OCC3CC3)ncn2-c2ccc(Cl)cc2C1=O`, for which the Ki in assay [1] came to 9.8 nM; in assay [3] it was 42.5 nM; in assay [4], 168 nM; in assay [5], 48.2 nM; in assay [6], 16.4 nM. Further, in assay [2], the Ratio is 1.7.
Regarding `C#Cc1ccc2c(c1)C(=O)N(C)Cc1c(C(=O)OCC)ncn1-2`, the Ki in assay [1] came out at 0.49 nM; in assay [3], 25.8 nM; in assay [4], 28.8 nM; in assay [5], 21.4 nM; in assay [6], 28.4 nM. Besides, the Ratio in assay [2] turned out to be 58.
For the compound `CCN(CC)Cc1ncn2c1CN(C)C(=O)c1cc(Cl)ccc1-2`, the Ki in assay [1] amounted to 2580 nM; in assay [3], 15400 nM; in assay [4], 30200 nM; in assay [5] it was 30000 nM; in assay [6] it was 9480 nM. Further, the Ratio in assay [2] was found to be 3.2.
`CCOC(=O)c1ncn2c1CN(C)C(=O)c1cc(C#CC[Si](C)(C)C)ccc1-2`: the Ki in assay [1], in assay [3], in assay [4], in assay [5] and in assay [6] was above 300 nM in each case.
As for `CCOC(=O)c1ncn2c1CN(C)C(=O)c1cc(C#C[Si](C)(C)C)ccc1-2`, the inhibition constant (Ki) in assay [1] stood at 5 nM; in assay [3] it was 198 nM; in assay [4], 114 nM; in assay [5] it was 142 nM. Also, the Ratio in assay [2] was 24.2.
In the case of `CCOC(=O)c1ncn2c1CN(C)C(=O)c1cc(Cl)ccc1-2` [Ro-151310], the Ratio in assay [2] is 8.
As for `CN1Cc2c(C(=O)OC(C)(C)C)ncn2-c2ccc(O)cc2C1=O`, the Ki in assay [1] was 0.14 nM; in assay [3] it was 0.53 nM; in assay [4], 6.89 nM; in assay [6], 1.5 nM. Moreover, in assay [2], the Ratio stood at 10.7.
As to `C#Cc1ccc2c(c1)C(=O)N1CCC[C@@H]1c1c(-c3nc(C)no3)ncn1-2`, the Ki in assay [1] was 157 nM; in assay [3], above 1000 nM; in assay [4] it was above 1000 nM; in assay [5], above 1000 nM; in assay [6], above 1000 nM.
As to `CCOC(=O)c1ncn2c1[C@H]1CCCN1C(=O)c1cc(Br)ccc1-2`, the Ki in assay [1], in assay [3], in assay [4], in assay [5] and in assay [6] was above 1000 nM throughout.
As for `C=Cc1ccc2c(c1)C(=O)N(C)Cc1c(C(=O)OCC)ncn1-2`, the Ki stood at 0.4 nM in assay [1], 6.9 nM in assay [3], 10.2 nM in assay [5] and 8.3 nM in assay [6]. The Ratio in assay [2] turned out to be 20.8.
`CN1Cc2c(C(=O)OC(C)(C)C)ncn2-c2ccc(N3CCCC3)cc2C1=O`: the Ki came to 9.25 nM in assay [1], 169 nM in assay [3], 325 nM in assay [4] and 5.8 nM in assay [6]. Moreover, the Ratio in assay [2] came out at 0.63.
The matching figures for `CN1Cc2c(C(=O)OC(C)(C)C)ncn2-c2ccc(N=[N+]=[N-])cc2C1=O`: 0.3 nM, 5.66 nM, 5.25 nM, 7.25 nM and 24.3.
With `CCOC(=O)c1ncn2c1[C@H]1CCCN1C(=O)c1cc(C#C[Si](C)(C)C)ccc1-2`, the Ki in assay [1], in assay [3], in assay [4], in assay [5] and in assay [6] was above 1000 nM each time.
`CCOC(=O)c1ncn2c1CN(C)C(=O)c1cc(N=[N+]=[N-])ccc1-2` [Ro-154513]: the Ki in assay [1] is 0.27 nM.
Regarding `CN1Cc2c(CO)ncn2-c2ccc(Cl)cc2C1=O`, the Ki in assay [1], in assay [3], in assay [4], in assay [5] and in assay [6] was above 300 nM in each case.
For `C#Cc1ccc2c(c1)C(=O)N1CC[C@H]1c1c(-c3nc(C)no3)ncn1-2`, the inhibition constant Ki stood at 7.2 nM in assay [1], 91 nM in assay [3], 266 nM in assay [4] and 56 nM in assay [5].
